Assays:
[1] = tested on: HTLV-1 Gag cleavage in SP cells (chronically infected with HTLV-1); assay: SP cell protease inhibition treatment, Gag processing by anti-p24 immunoblot; format: cell-based; conditions: 48 h; for Amount of full-length (FL) Gag and larger size cleavage intermediates (CI): SP cell lysates and supernatants, 50 µM or 100 µM; for FL Gag band percentage (mean ± SEM), cell lysate: SP cell lysate, DMSO 2.0 ± 1.0%; for FL Gag band percentage (mean ± SEM), cell lysate / FL Gag band percentage (mean ± SEM), viral particles produced from SP cells: n=3; for FL Gag band percentage (mean ± SEM), viral particles produced from SP cells: particles in cell culture supernatant
Outline: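 SP cells kept in RPMI with 20% FC3 serum, 1% penicillin-streptomycin and human IL-2 (10 U/ml). Medium exchanged for medium containing 50 or 100 µM test compound, or 0.01% v/v DMSO control, for 48 h at 37 °C and 5% CO2. Supernatant was 0.22 µm-filtered and pelleted over an 8% Optiprep cushion, with pellet lysed in RIPA buffer. Lysates and pellets were immunoblotted with anti-p24. FL Gag was quantified as % of lane bands, reported as mean ± SEM (n=3), and compared with DMSO by one-tailed t-test.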

[2] = tested on: wild type (WT) HIV-1 protease; conditions: cited from earlier work
HTLV-1 protease = HTLV-1 protease (Human T-cell leukemia virus type I, UniProt Q82134, L40I); conditions: relative to UM6

## CC(C)CN(C[C@@H](O)[C@H](Cc1ccccc1)NC(=O)O[C@H]1CO[C@H]2OCC[C@H]21)S(=O)(=O)c1ccc(N)cc1 [DRV, darunavir, reference compound]
[1]
  Amount of full-length (FL) Gag and larger size cleavage intermediates (CI): increased
[2]
  Potency against wild type (WT) HIV-1 protease: low-picomolar

## CCOP(=O)(COc1ccc(C[C@H](NC(=O)O[C@H]2CO[C@H]3OCC[C@H]32)[C@H](O)CN(CC(CC)CC)S(=O)(=O)c2ccc(N)cc2)cc1)OCC [PU6]
[1]; 50 µM inhibitor
  FL Gag band percentage (mean ± SEM), cell lysate: 32.4 ± 15.5%
  FL Gag band percentage (mean ± SEM), viral particles produced from SP cells: 5.8 ± 2.8%
[1]; 100 µM inhibitor
  FL Gag band percentage (mean ± SEM), cell lysate: 41.0 ± 13.7%
  FL Gag band percentage (mean ± SEM), viral particles produced from SP cells: 12.9 ± 3.1%
[1]
  Amount of full-length (FL) Gag and larger size cleavage intermediates (CI): increased
HTLV-1 protease
  Fold better inhibition of HTLV-1 protease than UM6: 4 fold

From publication PMC8126997 (ACS chemical biology, 2021)
